Legend:
[1] = target: T1, Metabotropic glutamate receptor 2 (Homo sapiens, UniProt Q14416); test: Positive allosteric modulator activity at human mGlu2R expressed in CHO cells incubated for 30 mins by [35S]GTPgammaS binding assay; assay type: functional, cell-based
Target sequence in this assay (Q14416 whole entry): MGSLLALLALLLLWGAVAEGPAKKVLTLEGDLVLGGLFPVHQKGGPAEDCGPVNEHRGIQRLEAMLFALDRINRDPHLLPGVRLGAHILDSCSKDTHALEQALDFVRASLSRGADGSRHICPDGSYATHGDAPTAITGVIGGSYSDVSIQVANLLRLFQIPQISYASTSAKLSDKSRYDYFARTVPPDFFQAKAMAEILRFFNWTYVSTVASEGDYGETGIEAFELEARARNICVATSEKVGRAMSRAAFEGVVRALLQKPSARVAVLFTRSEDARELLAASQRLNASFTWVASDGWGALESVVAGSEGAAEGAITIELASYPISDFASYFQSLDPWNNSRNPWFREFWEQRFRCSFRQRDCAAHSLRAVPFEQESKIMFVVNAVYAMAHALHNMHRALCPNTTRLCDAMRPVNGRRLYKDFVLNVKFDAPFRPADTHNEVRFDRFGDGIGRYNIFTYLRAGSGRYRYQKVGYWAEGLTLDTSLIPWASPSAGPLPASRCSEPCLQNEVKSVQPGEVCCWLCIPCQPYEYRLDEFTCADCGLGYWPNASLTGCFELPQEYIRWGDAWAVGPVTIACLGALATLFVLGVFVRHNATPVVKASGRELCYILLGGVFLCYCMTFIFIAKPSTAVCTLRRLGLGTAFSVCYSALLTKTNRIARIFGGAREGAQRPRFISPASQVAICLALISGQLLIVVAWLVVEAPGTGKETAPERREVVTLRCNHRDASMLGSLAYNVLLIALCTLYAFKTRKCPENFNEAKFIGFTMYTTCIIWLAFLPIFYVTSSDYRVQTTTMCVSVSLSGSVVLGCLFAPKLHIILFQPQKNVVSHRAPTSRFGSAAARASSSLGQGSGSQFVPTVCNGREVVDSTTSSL

[2] = Drug metabolism in mouse liver microsomes at 5 uM after 15 mins; assay type: ADME, Microsome; details: read-out: Drug metabolism
[3] = Drug metabolism in human liver microsomes at 5 uM after 15 mins; assay type: ADME, Microsome; details: read-out: Drug metabolism
Method in brief: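 Compound at 5 μM incubated 15 min with human liver microsomes; read-out is % of compound metabolized. Values are the mean of at least two experiments.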

[4] = target: T1, Metabotropic glutamate receptor 2; test: Positive allosteric modulator activity at human mGlu2R expressed in CHO cells incubated for 30 mins by [35S]GTPgammaS binding assay relative to control; assay type: functional, cell-based
Target sequence in this assay (Q14416 19-872 limits assumed): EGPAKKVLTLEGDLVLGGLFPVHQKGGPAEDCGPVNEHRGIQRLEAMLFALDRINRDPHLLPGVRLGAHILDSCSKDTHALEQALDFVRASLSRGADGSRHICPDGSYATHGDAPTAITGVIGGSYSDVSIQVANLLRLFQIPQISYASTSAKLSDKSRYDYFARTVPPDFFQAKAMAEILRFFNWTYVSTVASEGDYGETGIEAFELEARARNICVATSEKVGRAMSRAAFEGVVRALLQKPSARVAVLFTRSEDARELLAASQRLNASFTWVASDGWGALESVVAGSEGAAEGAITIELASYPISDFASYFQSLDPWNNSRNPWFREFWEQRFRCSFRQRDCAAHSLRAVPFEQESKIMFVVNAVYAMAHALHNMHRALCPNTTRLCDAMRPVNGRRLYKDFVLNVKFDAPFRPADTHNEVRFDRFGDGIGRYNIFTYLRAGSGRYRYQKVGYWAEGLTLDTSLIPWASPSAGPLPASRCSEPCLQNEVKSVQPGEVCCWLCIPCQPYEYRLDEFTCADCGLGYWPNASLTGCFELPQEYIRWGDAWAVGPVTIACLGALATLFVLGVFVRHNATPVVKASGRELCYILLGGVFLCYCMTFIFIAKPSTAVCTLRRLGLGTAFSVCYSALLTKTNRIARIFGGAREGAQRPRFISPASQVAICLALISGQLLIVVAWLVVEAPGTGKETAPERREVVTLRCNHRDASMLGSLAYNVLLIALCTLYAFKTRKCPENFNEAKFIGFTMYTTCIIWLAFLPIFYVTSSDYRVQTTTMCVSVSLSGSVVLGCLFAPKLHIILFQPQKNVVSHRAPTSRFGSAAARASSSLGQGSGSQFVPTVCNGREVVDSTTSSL

[5] = target: hERG (Homo sapiens, UniProt Q12809); test: Inhibition of human ERG expressed in HEK293 cells at 3 uM by patch clamp assay; assay type: cell-based; details: HEK293 cells expressing hERG
Method in brief: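 HEK293 cells stably expressing hERG, whole-cell currents recorded by automated patch clamp in extracellular solution (mM: 150 NaCl, 4 KCl, 1 MgCl2, 1.8 CaCl2, 10 HEPES, 5 glucose, pH 7.4). Vehicle (0.1% DMSO) applied for 5 min, then compound at 0.1, 0.3 and 3 μM, each applied twice (n = 3). Effect taken after 5 min as the mean current of three pulses; residual current compared with vehicle.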

[6] = Ratio of drug level in brain to plasma in Swiss mouse at 10 mg/kg, sc administered as single dose measured 1 hr post dose; assay type: ADME, organism-based; design: dose 10 mg/kg, route subcutaneous; details: read-out: BPR
Method in brief: (§1)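 Swiss mice given a single 10 mg/kg sc dose at 1 mg/mL in 20% HP-β-CD + HCl solution, pH 4. Brain and plasma levels taken 1 h post dose. Values are geometric means of at least two runs.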

[7] = Plasma concentration in Swiss mouse at 10 mg/kg, sc administered as single dose measured 1 hr post dose; assay type: ADME, organism-based; design: dose 10 mg/kg, route subcutaneous; method in brief: as §1
[8] = Drug level in Swiss mouse brain at 10 mg/kg, sc administered as single dose measured 1 hr post dose; assay type: ADME, organism-based; design: dose 10 mg/kg, route subcutaneous; details: read-out: Drug uptake; method in brief: as §1
[9] = Clearance in Sprague-Dawley rat at […], iv; assay type: ADME, organism-based; design: dose 2.5 mg/kg, route intravenous; details: in vivo
[10] = Half life in Sprague-Dawley rat at […], iv; assay type: ADME, organism-based; design: dose 2.5 mg/kg, route intravenous; details: in vivo
[11] = AUC (0 to infinity) in Sprague-Dawley rat at 10 mg/kg, po; assay type: ADME, organism-based; design: time infinity, dose 10 mg/kg, route oral; details: plasma
[12] = Oral bioavailability in Sprague-Dawley rat at 10 mg/kg; assay type: ADME, organism-based; details: in vivo
[13] = Tmax in Sprague-Dawley rat at […], iv or 10 mg/kg, po; assay type: ADME, organism-based; details: in vivo
[14] = Volume of distribution at steady state in Sprague-Dawley rat at […], iv or 10 mg/kg, po; assay type: ADME, organism-based; details: in vivo, read-out: Vdss
[15] = Cmax in Sprague-Dawley rat at […], iv or 10 mg/kg, po; assay type: ADME, organism-based; details: in vivo

hERG, sequence (Q12809 whole entry): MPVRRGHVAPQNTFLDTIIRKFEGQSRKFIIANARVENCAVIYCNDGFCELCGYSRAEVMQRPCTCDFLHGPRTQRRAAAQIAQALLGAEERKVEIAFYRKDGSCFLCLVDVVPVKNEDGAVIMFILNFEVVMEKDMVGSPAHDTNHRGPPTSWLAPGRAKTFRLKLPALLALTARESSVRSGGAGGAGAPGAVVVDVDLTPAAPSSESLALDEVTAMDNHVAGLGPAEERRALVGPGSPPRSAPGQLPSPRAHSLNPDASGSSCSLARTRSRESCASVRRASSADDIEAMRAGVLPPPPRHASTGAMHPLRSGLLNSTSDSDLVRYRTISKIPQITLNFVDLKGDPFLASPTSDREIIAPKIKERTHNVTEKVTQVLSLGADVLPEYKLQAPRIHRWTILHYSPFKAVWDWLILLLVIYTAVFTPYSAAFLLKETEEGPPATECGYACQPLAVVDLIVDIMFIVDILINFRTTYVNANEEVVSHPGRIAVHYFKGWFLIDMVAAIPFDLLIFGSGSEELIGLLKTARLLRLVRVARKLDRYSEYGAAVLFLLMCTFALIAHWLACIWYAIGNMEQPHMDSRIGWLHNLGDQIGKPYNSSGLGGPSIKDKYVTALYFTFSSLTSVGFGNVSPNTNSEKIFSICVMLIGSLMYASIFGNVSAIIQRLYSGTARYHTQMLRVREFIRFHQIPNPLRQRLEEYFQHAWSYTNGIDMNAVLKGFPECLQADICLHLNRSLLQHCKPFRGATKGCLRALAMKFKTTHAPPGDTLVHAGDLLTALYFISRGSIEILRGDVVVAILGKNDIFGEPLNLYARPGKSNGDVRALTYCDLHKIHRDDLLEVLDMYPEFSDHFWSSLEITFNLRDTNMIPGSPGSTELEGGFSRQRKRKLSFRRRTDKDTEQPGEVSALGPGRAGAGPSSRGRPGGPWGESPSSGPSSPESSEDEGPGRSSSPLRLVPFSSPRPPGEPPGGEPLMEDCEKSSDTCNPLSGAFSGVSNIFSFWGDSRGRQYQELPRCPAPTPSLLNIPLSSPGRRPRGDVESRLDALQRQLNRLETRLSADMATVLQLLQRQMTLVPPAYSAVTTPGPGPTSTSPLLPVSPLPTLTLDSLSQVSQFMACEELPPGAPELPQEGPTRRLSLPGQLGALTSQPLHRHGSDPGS

EC50 [1] | metabolised at […], 5 µM [2] | metabolised at […], 5 µM [3] | Emax [4] | Kp at 1 h [6] | concentration at 1 h [7] | concentration at 1 h [8] | clearance [9] | half-life [10] | AUC(0-inf) [11] | bioavailability [12] | Tmax [13] | Vd [14] | Cmax [15] | Compound | inhibition at 3 µM [5]
– | 13% | 18% | 292% | – | – | – | – | – | – | – | – | – | – | FC(F)(F)c1c(N2CCC(F)(c3ccccc3)CC2)ccn2c(CC3CC3)nnc12 | 84%
519 nM | 78% | 31% | 268% | – | – | – | – | – | – | – | – | – | – | FC(F)(F)c1c(N2CCC(c3cccnc3)CC2)ccn2c(CC3CC3)nnc12 | –
– | 54% | 33% | 364% | – | – | – | – | – | – | – | – | – | – | CCCCc1nnc2c(C(F)(F)F)c(N3CCC(c4ccccc4)CC3)ccn12 | 91%
– | 41% | 56% | 243% | 1.6 | – | – | 77 mL/min/kg | 2.1 h | 1160 ng·h/mL | 53% | 1.3 h | 5.1 L/kg | 289 ng/mL | FC(F)(F)C1(c2ccccc2)CCN(c2ccn3c(CC4CC4)nnc3c2Cl)CC1 | 42%
– | – | 56% | 343% | 1.4 | 2660 ng/mL | 3830 ng/mL | – | – | – | – | – | – | – | Clc1c(N2CCC(c3ccccc3)CC2)ccn2c(CC3CC3)nnc12 | 99%
– | 10% | 9% | 277% | – | – | – | – | – | – | – | – | – | – | N#Cc1c(N2CCC(c3ccccc3)CC2)ccn2c(CC(F)(F)F)nnc12 | 33%
10 nM | 16% | 2% | 306% | – | – | – | – | – | – | – | – | – | – | Fc1ccc(C2CCN(c3ccn4c(CC5CC5)nnc4c3C(F)(F)F)CC2)c(F)c1 | 91%
944 nM | 53% | 62% | 308% | – | – | – | – | – | – | – | – | – | – | Clc1c(N2CCN(c3ccccc3)CC2)ccn2c(CC3CC3)nnc12 | –
116 nM | 42% | 29% | 334% | 1.3 | – | – | 53 mL/min/kg | 1.9 h | 1010 ng·h/mL | 35% | 0.7 h | 1.4 L/kg | 359 ng/mL | CCc1nnc2c(C(F)(F)F)c(N3CCC(c4ccccc4)CC3)ccn12 | 36%
55 nM | 8% | 13% | 300% | 1.8 | 1160 ng/mL | 2090 ng/mL | – | – | – | – | – | – | – | FC(F)(F)Cc1nnc2c(Cl)c(N3CCC(c4ccccc4)CC3)ccn12 | 71%
400 nM | 89% | 50% | 330% | – | – | – | – | – | – | – | – | – | – | FC(F)(F)c1c(N2Cc3ccccc3C2)ccn2c(CC3CC3)nnc12 | –
1230 nM | 72% | 38% | 175% | – | – | – | – | – | – | – | – | – | – | FC(F)(F)c1c(N2CCC(c3ccccc3)C2)ccn2c(CC3CC3)nnc12 (racemic) | –
149 nM | 86% | 52% | 278% | – | – | – | – | – | – | – | – | – | – | FC(F)(F)c1c(N2CCc3ccccc3C2)ccn2c(CC3CC3)nnc12 | –

Further lines, the compound ahead of its results:

Compound | EC50 [1] | metabolised at […], 5 µM [2] | metabolised at […], 5 µM [3] | Emax [4] | Kp at 1 h [6] | concentration at 1 h [7] | concentration at 1 h [8] | clearance [9] | half-life [10] | AUC(0-inf) [11] | bioavailability [12] | Tmax [13] | Vd [14] | Cmax [15] | inhibition at 3 µM [5]
COCc1nnc2c(C#N)c(N3CCC(c4ccccc4)CC3)ccn12 | 468 nM | 31% | 12% | 196% | – | – | – | – | – | – | – | – | – | – | –
CCCc1cnc2c(C#N)c(N3CCC(c4ccccc4)CC3)ccn12 | – | 81% | 74% | 254% | – | – | – | – | – | – | – | – | – | – | –
N#Cc1c(N2CCC(c3ccccc3)CC2)ccn2c(CC(F)(F)F)cnc12 | 125 nM | 41% | 24% | 259% | – | – | – | – | – | – | – | – | – | – | –
CCc1nnc2c(Cl)c(N3CCC(c4ccccc4)CC3)ccn12 | 386 nM | 39% | 57% | 262% | – | – | – | – | – | – | – | – | – | – | 43%
CCc1nnc2c(C#N)c(N3CCC(c4ccccc4)CC3)ccn12 | – | 7% | 11% | 247% | 0.2 | 672 ng/mL | 135 ng/mL | – | – | – | – | – | – | – | 20%
CCc1cnc2c(C#N)c(N3CCC(c4ccccc4)CC3)ccn12 | – | 82% | 74% | 225% | – | – | – | – | – | – | – | – | – | – | –
N#Cc1c(N2CCC(c3ccccc3)CC2)ccn2c(CN3CCCC3)nnc12 | 1120 nM | 88% | 38% | 240% | – | – | – | – | – | – | – | – | – | – | –
CCCc1nnc2c(C#N)c(N3CCC(c4ccccc4)CC3)ccn12 | 299 nM | 40% | 25% | 272% | – | – | – | – | – | – | – | – | – | – | –
FC(F)(F)Cc1nnc2c(Cl)c(N3CCC(F)(c4ccccc4)CC3)ccn12 | – | 25% | 39% | 310% | 1.4 | – | – | 18 mL/min/kg | 2.6 h | 5990 ng·h/mL | 63% | 1.7 h | 1.9 L/kg | 807 ng/mL | 42%
N#Cc1c(N2CCC(c3ccccc3)CC2)ccn2c(CC3CC3)nnc12 | – | 25% | 6% | 278% | – | – | – | – | – | – | – | – | – | – | –
CC(C)(C)c1nnc2c(C#N)c(N3CCC(c4ccccc4)CC3)ccn12 | 1230 nM | – | – | 207% | – | – | – | – | – | – | – | – | – | – | –
